Source: ChEMBL document CHEMBL4428028, “Novel Combretastatin-2-aminoimidazole Analogues as Potent Tubulin Assembly Inhibitors: Exploration of Unique Pharmacophoric Impact of Bridging Skeleton and Aryl Moiety” (J Med Chem, 2016)
Values belong to the compound of their own block, whether it stands above or below them. The source made the active and inactive calls. The rule behind the calls is not given here.

Columns and labels:
[1] = tested on: HeLa; experiment: Antiproliferative activity against human HeLa cells incubated for 24 hrs by sulforhodamine B assay; format: functional, cell-based
Procedure, shortened: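 HeLa cells (1 × 10⁵ cells/mL) attached 24 h in MEM with 10% FBS, 37 °C, 5% CO2. Then treated with serial dilutions, DMSO final <0.1%, for 24 h. Fixed with 50% TCA, sulforhodamine B read-out, IC50 derived. Three independent experiments.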

[2] = tested on: MCF7; experiment: Antiproliferative activity against human MCF7 cells incubated for 48 hrs by sulforhodamine B assay; format: functional, cell-based; conditions: MCF7, 48 h
Procedure, shortened: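 MCF-7 cells (1 × 10⁵ cells/mL) attached 24 h in MEM with 10% FBS, 37 °C, 5% CO2. Exposed to serial dilutions, DMSO final <0.1%, for 48 h. TCA (50%) fixation, sulforhodamine B staining, IC50 determined. Three independent sets.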

[3] = tested on: MCF7; experiment: Induction of cell cycle arrest in human MCF7 cells assessed as accumulation at G1 phase at 10 nM incubated for 24 hrs by propidium iodide staining based flow cytometry (reference value: 49%); format: functional
[4] = tested on: Huh-7; experiment: Antiproliferative activity against human HuH7 cells incubated for 24 hrs by sulforhodamine B assay; format: functional, cell-based; conditions: Huh-7, 24 h
Procedure, shortened: (§1)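 Cells grown in DMEM with 2.2 g/L sodium bicarbonate, 10% FBS and antibiotic–antimycotic at 37 °C under 5% CO2. Compounds were dissolved in DMSO and diluted in medium (final DMSO <0.1%). Cells were exposed to a concentration series for 24 h, fixed with 50% TCA and stained with sulforhodamine B. IC50 was derived from three independent experiments.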

[5] = tested on: MDA-MB-231; experiment: Inhibition of cell migration of human MDA-MB-231 cells at 150 nM by wound closure assay; format: functional
Procedure, shortened: (§2)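 MDA-MB-231 cells grown to 90% confluency in 35 mm dishes and scratched with a microtip. Incubated without or with compound. Wound closure imaged at 0, 4 and 18 h and expressed as percent closure.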

[6] = tested on: MDA-MB-231; experiment: Antiproliferative activity against human MDA-MB-231 cells incubated for 24 hrs by sulforhodamine B assay; format: functional, cell-based; conditions: MDA-MB-231, 24 h; procedure, shortened: as §1
[7] = tested on: MDA-MB-231; experiment: Inhibition of cell migration of human MDA-MB-231 cells at 50 nM by wound closure assay; format: functional; procedure, shortened: as §2
[8] = tested on: MCF7; experiment: Induction of cell cycle arrest in human MCF7 cells assessed as accumulation at S phase at 50 nM incubated for 24 hrs by propidium iodide staining based flow cytometry (reference value: 35%); format: functional
[9] = tested on: MCF7; experiment: Induction of cell cycle arrest in human MCF7 cells assessed as accumulation at G1 phase at 5 nM incubated for 24 hrs by propidium iodide staining based flow cytometry (reference value: 49%); format: functional
[10] = tested on: MCF7; experiment: Induction of cell cycle arrest in human MCF7 cells assessed as accumulation at G2/M phase at 50 nM incubated for 24 hrs by propidium iodide staining based flow cytometry (reference value: 16%); format: functional
[11] = Binding affinity to goat brain tubulin assessed as reduction in binding of 5-(Quinolin-3-yl)-4-(3,4,5-trimethoxyphenyl)-1H-imidazol-2-amine to tubulin incubated for 15 mins by fluorescence based assay; parameters: species or system Ovis aries
Procedure, shortened: (§3)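 Goat brain tubulin (3 μM) was preincubated with competitor (1–20 μM) in 25 mM PIPES, pH 6.8, for 15 min at 25 °C. The 2-aminoimidazole probe (6 μM) was then added for 15 min at 25 °C. Emission was recorded at 420–520 nm with excitation at 350 nm. Ki was calculated as EC50/(1 + L/Kd). Three sets were run.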

[12] = tested on: MCF7; experiment: Induction of cell cycle arrest in human MCF7 cells assessed as accumulation at G2/M phase at 10 nM incubated for 24 hrs by propidium iodide staining based flow cytometry (reference value: 16%); format: functional
[13] = tested on: MCF7; experiment: Induction of cell cycle arrest in human MCF7 cells assessed as accumulation at G1 phase at 50 nM incubated for 24 hrs by propidium iodide staining based flow cytometry (reference value: 49%); format: functional
[14] = tested on: MCF7; experiment: Induction of cell cycle arrest in human MCF7 cells assessed as accumulation at G2/M phase at 5 nM incubated for 24 hrs by propidium iodide staining based flow cytometry (reference value: 16%); format: functional
[15] = tested on: MCF7; experiment: Induction of cell cycle arrest in human MCF7 cells assessed as accumulation at S phase at 5 nM incubated for 24 hrs by propidium iodide staining based flow cytometry (reference value: 35%); format: functional
[16] = Inhibition of goat brain tubulin assembly incubated for 10 mins by spectrophotometry; parameters: species or system Ovis aries
Procedure, shortened: (§4)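 Goat brain tubulin (12 μM; glutamate-purified, >97% pure) held 10 min on ice with compound in 25 mM PIPES, 1 mM EGTA, 3 mM MgCl2, 1 M glutamate. Then 1 mM GTP added. Assembly followed at 350 nm, 37 °C, for 20 min. Three independent experiments.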

[17] = tested on: EMT6; experiment: Antiproliferative activity against drug resistant mouse EMT6/AR1 cells incubated for 24 hrs by sulforhodamine B assay; format: functional, cell-based; conditions: EMT6, 24 h; procedure, shortened: as §1
[18] = tested on: MCF7; experiment: Induction of cell cycle arrest in human MCF7 cells assessed as accumulation at S phase at 10 nM incubated for 24 hrs by propidium iodide staining based flow cytometry (reference value: 35%); format: functional
[19] = tested on: MCF7; experiment: Induction of mitosis block in human MCF7 cells assessed as phospho-histone H3 (Ser10) staining positive cells level at 5 nM incubated for 24 hrs by immunostaining (reference value: 8 +/- 1%); format: functional
[20] = organism: Ovis aries; experiment: Binding affinity to goat brain tubulin incubated for 15 mins in presence of podophyllotoxin by fluorescence based assay; procedure, shortened: as §3
[21] = organism: Ovis aries; experiment: Binding affinity to goat brain tubulin at 5 and 10 uM incubated for 10 mins by fluorescence based assay
Procedure, shortened: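 Goat brain tubulin (2 μM) incubated 10 min at 25 °C with compound (5 and 10 μM) in 25 mM PIPES, pH 6.8. Ligand fluorescence spectra recorded at 420–520 nm, excitation 350 nm. Done three times.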

[22] = tested on: MCF7; experiment: Induction of mitosis block in human MCF7 cells at 5 and 10 uM incubated for 24 hrs by immunostaining; format: functional, cell-based
[23] = organism: Ovis aries; experiment: Binding affinity to goat brain tubulin at 6 uM […] with 10 and 30 uM paclitaxel by fluorescence based assay
[24] = organism: Ovis aries; experiment: Binding affinity to goat brain tubulin at 6 uM incubated for 10 mins after 10 mins incubation with 10 and 30 uM vinblastine by fluorescence based assay
[25] = organism: Ovis aries; experiment: Binding affinity to goat brain tubulin incubated for 15 mins in presence of CA-4 by fluorescence based assay
Procedure, shortened: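 Tubulin (3 μM) preincubated with CA-4 (1–20 μM) in 25 mM PIPES, pH 6.8, 15 min at 25 °C. Then 6 μM compound added for another 15 min at 25 °C. Spectra 420–520 nm taken with excitation 350 nm. Ki from Ki = EC50/(1 + L/Kd). Three sets.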

[26] = (§5) Binding affinity to goat brain tubulin incubated for 10 mins by tryptophan fluorescence quenching based assay; parameters: species or system Ovis aries
Procedure, shortened: (§6)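 Goat brain tubulin (2 μM), purified with 1 M glutamate, incubated 10 min at 25 °C with compound (1–20 μM) in 25 mM PIPES, pH 6.8. Tryptophan fluorescence read with excitation 295 nm. Kd obtained by fitting ΔF = ΔFmax·L/(Kd + L). Four independent sets.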

[27] = organism: Ovis aries; experiment: as §5; procedure, shortened: as §6
[28] = molecular target: T1, Tubulin (Homo sapiens) (UniProt P68371+Q9H4B7+P0DPH7+P68366+Q13509+Q71U36+P04350+Q3ZCM7+P07437+P68363+Q9BQE3+Q6PEY2+Q13885+Q9BVA1+Q9BUF5); experiment: Induction of interphase microtubule network depolymerization in human MCF7 cells at 10 nM incubated for 24 hrs by immunostaining method; format: cell-based
[29] = tested on: MCF7; experiment: Induction of mitotic spindle disturbance in human MCF7 cells assessed as monopolar spindle formation at 5 and 10 nM incubated for 24 hrs by immunostaining; format: functional, cell-based
[30] = organism: Ovis aries; experiment: Binding affinity to goat brain tubulin at 10 uM pre-incubated for 30 mins before 50 uM podophyllotoxin exposure for 30 mins by fluorescence based assay
Procedure, shortened: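 Displacement assay: tubulin was first incubated with the 2-aminoimidazole ligand for 30 min. It was then incubated without or with 50 μM podophyllotoxin or 50 μM CA-4 for a further 30 min. The read-out was the drop in fluorescence of the tubulin–ligand complex.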

[31] = organism: Ovis aries; experiment: Binding affinity to goat brain tubulin at 10 uM pre-incubated for 30 mins before 50 uM CA-4 exposure for 30 mins by fluorescence based assay
Procedure, shortened: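 Tubulin first incubated 30 min with test compound, then 30 min without or with 50 μM CA-4 or 50 μM podophyllotoxin. Read-out is fluorescence of the tubulin–compound complex.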

[32] = tested on: MCF7; experiment: Induction of mitosis block in human MCF7 cells assessed as phospho-histone H3 (Ser10) staining positive cells level at 10 nM incubated for 24 hrs by immunostaining (reference value: 8 +/- 1%); format: functional
[33] = molecular target: T1, Tubulin (Homo sapiens); experiment: Induction of interphase microtubule network depolymerization in human MCF7 cells at 5 nM incubated for 24 hrs by immunostaining method; format: cell-based
[34] = organism: Ovis aries; experiment: Inhibition of goat brain tubulin assembly at 20 uM incubated for 10 mins by spectrophotometry; procedure, shortened: as §4

Structure (SMILES): COc1cc(-c2nc(N)[nH]c2-c2ccc(N)nc2)cc(OC)c1OC
- IC50 [1]: 18 µM
- IC50 [2]: 21 µM

Structure (SMILES): COc1cc(-c2nc(N)[nH]c2-c2cc(OC)c(OC)c(OC)c2)cc(OC)c1OC
- IC50 [1]: 8 µM
- IC50 [2]: 12 µM

Structure (SMILES): COc1cc(-c2nc(N)[nH]c2-c2cccc(N)c2)cc(OC)c1OC
- IC50 [1]: 8 µM
- IC50 [2]: 6 µM

Structure (SMILES): COc1ccc(/C=C\c2cc(OC)c(OC)c(OC)c2)cc1O [COMBRETASTATIN A4]
- IC50 [1]: 0.025 µM
- Activity [3]: 41%
- IC50 [4]: 0.43 µM
- IC50 [2]: 0.018 µM
- inhibition at 0.15 µM [5]: 52%
- IC50 [6]: 0.331 µM
- inhibition at 0.05 µM [7]: 8%
- Activity [8]: 23%
- Activity [9]: 51%
- Activity [10]: 63%
- Kd [11]: 0.68 µM
- Activity [12]: 43%
- Activity [13]: 14%
- Activity [14]: 26%
- Activity [15]: 23%
- IC50 [16]: 1.7 µM
- IC50 [17]: 0.495 µM
- Activity [18]: 16%

Structure (SMILES): COc1cc([C@@H]2c3cc4c(cc3[C@H](O)[C@H]3COC(=O)[C@H]23)OCO4)cc(OC)c1OC [PODOFILOX]
- Kd [11]: 0.3 µM

Structure (SMILES): COc1cccc(-c2[nH]c(N)nc2-c2cc(OC)c(OC)c(OC)c2)c1
- IC50 [1]: 14 µM
- IC50 [2]: 18 µM

Structure (SMILES): COc1cc(-c2nc(N)[nH]c2-c2ccccc2)cc(OC)c1OC
- IC50 [1]: 34 µM
- IC50 [2]: 27 µM

Structure (SMILES): COc1cc(-c2nc(N)[nH]c2-c2cccc(O)c2)cc(OC)c1OC
- IC50 [1]: 18 µM
- IC50 [2]: 53 µM

Structure (SMILES): COc1cc(-c2nc(N)[nH]c2-c2cnc3ccccc3c2)cc(OC)c1OC
- Activity [19]: 15%
- Activity [20]: inactive
- IC50 [1]: 0.01 µM
- Activity [3]: 16%
- IC50 [4]: 0.335 µM
- IC50 [2]: 0.003 µM
- IC50 [6]: 0.096 µM
- Activity [21]: Active
- inhibition at 0.05 µM [7]: 56%
- Activity [9]: 34%
- Activity [22]: Active
- Activity [23]: Active
- Activity [12]: 74%
- Activity [14]: 40%
- Activity [15]: 25%
- Activity [24]: Active
- Activity [25]: inactive
- IC50 [16]: 1.6 µM
- inhibition ([16]; Ovis aries): Dose-dependent effect
- IC50 [17]: 0.35 µM
- Kd [26]: 1.9 µM
- Activity [27]: Dose-dependent effect
- Activity [28]: Active
- Activity [29]: Active
- Activity [30]: inactive
- Activity [31]: inactive
- Activity [32]: 26%
- Activity [18]: 10%
- Activity [33]: Active

Further lines, results first:

- IC50 [1]: 0.166 µM
- IC50 [2]: 0.174 µM
- IC50 [16]: 13 µM
Structure (SMILES): COc1ccc(-c2[nH]c(N)nc2-c2cc(OC)c(OC)c(OC)c2)cc1

- IC50 [1]: 4 µM
- IC50 [2]: 13 µM
Structure (SMILES): COc1cc(-c2nc(N)[nH]c2-c2cccnc2)cc(OC)c1OC

- IC50 [1]: 0.39 µM
- IC50 [2]: 0.22 µM
Structure (SMILES): COc1ccc(-c2[nH]c(N)nc2-c2cc(OC)c(OC)c(OC)c2)cc1O

- IC50 [1]: 0.197 µM
- IC50 [2]: 0.187 µM
- inhibition [34]: inactive
Structure (SMILES): Nc1nc(-c2ccccc2)c(-c2ccccc2)[nH]1

- IC50 [1]: 3 µM
- IC50 [2]: 8 µM
Structure (SMILES): COc1cc(-c2nc(N)[nH]c2-c2ccc(Cl)cc2)cc(OC)c1OC

- IC50 [1]: 3.4 µM
- IC50 [2]: 3 µM
Structure (SMILES): COc1cc(-c2nc(N)[nH]c2-c2ccc(F)cc2)cc(OC)c1OC

- IC50 [1]: 0.068 µM
- IC50 [2]: 0.071 µM
- IC50 [16]: 11 µM
Structure (SMILES): COc1ccc(-c2[nH]c(N)nc2-c2cc(OC)c(OC)c(OC)c2)cc1OC

- IC50 [1]: 3 µM
- IC50 [2]: 8 µM
Structure (SMILES): COc1cc(-c2nc(N)[nH]c2-c2ccc3[nH]ccc3c2)cc(OC)c1OC
